ChEMBL document CHEMBL1154177, “Special ergolines are highly selective, potent antagonists of the chemokine receptor CXCR3: discovery, characterization and preliminary SAR of a promising lead” (Bioorg Med Chem Lett, 2009)
In brackets after ≈: the same amount, converted by molar mass.

Tests used:
[1] = target: T1, C-X-C chemokine receptor type 3 (Homo sapiens, UniProt P49682); experiment: Displacement of [125I]I-TAC from human CXCR3 expressed in CHO cells by scintillation proximity assay; type: cell-based
T1 sequence (P49682 whole entry): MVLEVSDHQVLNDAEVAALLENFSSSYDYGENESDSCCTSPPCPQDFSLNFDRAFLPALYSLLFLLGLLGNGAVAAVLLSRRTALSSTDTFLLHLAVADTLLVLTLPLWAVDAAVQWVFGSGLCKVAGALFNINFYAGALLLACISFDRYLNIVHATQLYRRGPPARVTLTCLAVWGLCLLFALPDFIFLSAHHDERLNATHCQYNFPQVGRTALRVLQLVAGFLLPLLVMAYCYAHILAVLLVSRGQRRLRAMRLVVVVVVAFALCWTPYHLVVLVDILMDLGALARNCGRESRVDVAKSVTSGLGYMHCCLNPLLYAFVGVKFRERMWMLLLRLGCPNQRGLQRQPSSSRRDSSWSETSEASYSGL
Procedure, shortened: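 Membranes came from CHO cells transfected with human CXCR3. Serial dilutions of inhibitor were incubated for 2 h at room temperature with 125I-labelled I-TAC (CXCL11), the membranes and WGA-coated PVT beads. Binding was read by scintillation proximity.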

[2] = target: T1, C-X-C chemokine receptor type 3; experiment: Antagonist activity at human CXCR3 expressed in L1.2 cells assessed as inhibition of I-TAC-induced Ca2+ mobilization by FLIPR assay; type: functional, cell-based
Procedure, shortened: (§1)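 CXCR3-transfected L1.2 mouse pre-B cells were loaded with Fluo-4 and washed. They were pre-incubated with inhibitor for 2 h at room temperature, then stimulated with I-TAC. The transient rise in intracellular Ca2+ was read on a FLIPR.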

[3] = Solubility in pH 1.0 buffer; type: physicochemical
[4] = target: 5-hydroxytryptamine receptor 6 (Homo sapiens, UniProt P50406); experiment: Inhibition of 5HT6 receptor
[5] = Fraction unbound in human; type: ADME, organism-based; conditions: in vivo
[6] = target: 5-hydroxytryptamine receptor 1A (Homo sapiens, UniProt P08908); experiment: Inhibition of 5HT1A receptor
[7] = Lipophilicity, log P of the compound; type: physicochemical; conditions: octanol/water
[8] = target: Voltage-gated inwardly rectifying potassium channel KCNH2 (Homo sapiens, UniProt Q12809); experiment: Inhibition of human ERG
[9] = target: Alpha-2C adrenergic receptor (Homo sapiens, UniProt P18825); experiment: Inhibition of adrenergic Alpha-2C receptor
[10] = target: Cytochrome P450 2D6 (Homo sapiens, UniProt P10635); experiment: Inhibition of CYP2D6; type: ADME
[11] = target: Alpha-2A adrenergic receptor (Homo sapiens, UniProt P08913); experiment: Inhibition of adrenergic alpha2A receptor
[12] = target: 5-hydroxytryptamine receptor 2C (Homo sapiens, UniProt P28335); experiment: Inhibition of 5HT2C receptor
[13] = target: D(3) dopamine receptor (Homo sapiens, UniProt P35462); experiment: Inhibition of dopamine D3 receptor
[14] = target: Cytochrome P450 2C19 (Homo sapiens, UniProt P33261); experiment: Inhibition of CYP2C19; type: ADME
[15] = target: T2, C-X-C chemokine receptor type 3 (Mus musculus, UniProt O88410); experiment: Displacement of [125I]I-TAC from mouse CXCR3 expressed in CHO cells by scintillation proximity assay; type: cell-based
[16] = target: Cytochrome P450 1A2 (Homo sapiens, UniProt P05177); experiment: Inhibition of CYP1A2; type: ADME
[17] = target: Beta-1 adrenergic receptor (Homo sapiens, UniProt P08588); experiment: Inhibition of adrenergic beta-1 receptor
[18] = target: 5-hydroxytryptamine receptor 7 (Homo sapiens, UniProt P34969); experiment: Inhibition of 5HT7 receptor
[19] = Inhibition of adrenergic alpha1 receptor
[20] = Fraction unbound in rat; type: ADME, organism-based; conditions: in vivo
[21] = target: Cytochrome P450 2C9 (Homo sapiens, UniProt P11712); experiment: Inhibition of CYP2C9; type: ADME
[22] = Solubility in pH 6.8 buffer; type: physicochemical
[23] = target: D(4) dopamine receptor (Homo sapiens, UniProt P21917); experiment: Inhibition of dopamine D4.4 receptor
[24] = target: 5-hydroxytryptamine receptor 2B (Homo sapiens, UniProt P41595); experiment: Inhibition of 5HT2B receptor
[25] = target: D(1A) dopamine receptor (Homo sapiens, UniProt P21728); experiment: Inhibition of dopamine D1 receptor
[26] = target: 5-hydroxytryptamine receptor 2A (Homo sapiens, UniProt P28223); experiment: Inhibition of 5HT2A receptor
[27] = target: Cytochrome P450 3A4 (Homo sapiens, UniProt P08684); experiment: Inhibition of CYP3A4; type: ADME
[28] = target: T2, C-X-C chemokine receptor type 3; experiment: Antagonist activity at mouse CXCR3 expressed in L1.2 cells assessed as inhibition of I-TAC-induced Ca2+ mobilization by FLIPR assay; type: functional, cell-based; procedure, shortened: as §1
[29] = target: D(2) dopamine receptor (Homo sapiens, UniProt P14416); experiment: Inhibition of dopamine D2 receptor
Chain of D(2) dopamine receptor (P14416 whole entry): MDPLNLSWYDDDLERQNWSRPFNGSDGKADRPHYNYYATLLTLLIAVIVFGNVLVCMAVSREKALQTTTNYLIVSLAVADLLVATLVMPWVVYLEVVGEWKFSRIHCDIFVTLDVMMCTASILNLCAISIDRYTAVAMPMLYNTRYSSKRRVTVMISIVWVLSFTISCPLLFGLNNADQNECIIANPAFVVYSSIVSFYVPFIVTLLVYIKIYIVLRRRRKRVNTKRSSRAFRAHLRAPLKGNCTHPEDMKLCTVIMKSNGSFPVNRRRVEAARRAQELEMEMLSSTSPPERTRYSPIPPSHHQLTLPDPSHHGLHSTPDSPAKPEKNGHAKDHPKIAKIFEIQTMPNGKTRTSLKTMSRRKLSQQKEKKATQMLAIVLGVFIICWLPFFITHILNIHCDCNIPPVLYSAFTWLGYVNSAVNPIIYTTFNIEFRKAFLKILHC

Chain of 5-hydroxytryptamine receptor 7 (P34969 whole entry): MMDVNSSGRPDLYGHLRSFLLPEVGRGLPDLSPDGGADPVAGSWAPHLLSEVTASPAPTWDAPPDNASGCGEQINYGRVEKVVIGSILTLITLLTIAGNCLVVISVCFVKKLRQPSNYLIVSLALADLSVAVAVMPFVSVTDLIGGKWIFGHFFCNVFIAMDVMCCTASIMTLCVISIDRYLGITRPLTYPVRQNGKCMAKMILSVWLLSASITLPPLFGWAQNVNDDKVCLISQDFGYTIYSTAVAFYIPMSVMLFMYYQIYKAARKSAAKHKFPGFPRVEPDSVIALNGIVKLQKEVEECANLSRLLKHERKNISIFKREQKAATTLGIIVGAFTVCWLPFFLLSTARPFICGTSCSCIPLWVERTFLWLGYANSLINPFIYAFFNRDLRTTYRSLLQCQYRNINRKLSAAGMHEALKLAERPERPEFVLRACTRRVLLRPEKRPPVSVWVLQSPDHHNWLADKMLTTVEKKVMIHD
Chain of 5-hydroxytryptamine receptor 2C (P28335 whole entry): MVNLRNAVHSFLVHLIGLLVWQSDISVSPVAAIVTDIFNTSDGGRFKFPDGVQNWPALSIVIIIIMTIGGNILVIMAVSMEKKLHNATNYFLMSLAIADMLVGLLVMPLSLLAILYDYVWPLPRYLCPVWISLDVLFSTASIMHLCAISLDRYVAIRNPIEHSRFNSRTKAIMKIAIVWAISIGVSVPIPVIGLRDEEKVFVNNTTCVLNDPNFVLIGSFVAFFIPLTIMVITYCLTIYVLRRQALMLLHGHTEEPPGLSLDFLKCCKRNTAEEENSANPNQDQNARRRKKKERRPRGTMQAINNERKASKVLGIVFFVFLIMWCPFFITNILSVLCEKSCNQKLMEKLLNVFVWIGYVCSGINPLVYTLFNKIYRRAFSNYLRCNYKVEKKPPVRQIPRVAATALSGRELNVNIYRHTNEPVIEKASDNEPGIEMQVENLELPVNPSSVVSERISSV
Chain of D(1A) dopamine receptor (P21728 whole entry): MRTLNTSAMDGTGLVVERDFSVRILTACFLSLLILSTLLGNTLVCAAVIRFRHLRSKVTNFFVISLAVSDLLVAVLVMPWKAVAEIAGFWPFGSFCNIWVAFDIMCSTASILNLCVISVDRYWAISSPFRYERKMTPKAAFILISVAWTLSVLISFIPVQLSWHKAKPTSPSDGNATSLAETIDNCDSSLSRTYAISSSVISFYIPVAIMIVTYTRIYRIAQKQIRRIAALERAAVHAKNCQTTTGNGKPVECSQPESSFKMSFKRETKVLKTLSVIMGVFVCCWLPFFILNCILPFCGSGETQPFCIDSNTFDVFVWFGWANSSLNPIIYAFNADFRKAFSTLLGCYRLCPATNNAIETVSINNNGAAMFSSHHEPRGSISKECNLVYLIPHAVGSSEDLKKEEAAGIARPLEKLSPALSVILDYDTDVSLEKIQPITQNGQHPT
Chain of D(4) dopamine receptor (P21917 whole entry): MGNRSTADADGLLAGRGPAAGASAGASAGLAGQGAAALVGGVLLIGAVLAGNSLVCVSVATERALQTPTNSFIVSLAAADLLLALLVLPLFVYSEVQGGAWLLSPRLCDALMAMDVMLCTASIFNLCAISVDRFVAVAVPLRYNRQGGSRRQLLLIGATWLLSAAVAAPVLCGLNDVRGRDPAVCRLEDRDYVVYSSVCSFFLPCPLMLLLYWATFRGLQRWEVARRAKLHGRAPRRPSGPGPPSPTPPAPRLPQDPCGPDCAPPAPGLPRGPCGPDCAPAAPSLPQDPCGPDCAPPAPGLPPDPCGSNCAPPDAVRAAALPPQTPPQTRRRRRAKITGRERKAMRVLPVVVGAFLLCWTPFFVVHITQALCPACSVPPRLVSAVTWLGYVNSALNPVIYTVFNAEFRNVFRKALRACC
Chain of 5-hydroxytryptamine receptor 2A (P28223 whole entry): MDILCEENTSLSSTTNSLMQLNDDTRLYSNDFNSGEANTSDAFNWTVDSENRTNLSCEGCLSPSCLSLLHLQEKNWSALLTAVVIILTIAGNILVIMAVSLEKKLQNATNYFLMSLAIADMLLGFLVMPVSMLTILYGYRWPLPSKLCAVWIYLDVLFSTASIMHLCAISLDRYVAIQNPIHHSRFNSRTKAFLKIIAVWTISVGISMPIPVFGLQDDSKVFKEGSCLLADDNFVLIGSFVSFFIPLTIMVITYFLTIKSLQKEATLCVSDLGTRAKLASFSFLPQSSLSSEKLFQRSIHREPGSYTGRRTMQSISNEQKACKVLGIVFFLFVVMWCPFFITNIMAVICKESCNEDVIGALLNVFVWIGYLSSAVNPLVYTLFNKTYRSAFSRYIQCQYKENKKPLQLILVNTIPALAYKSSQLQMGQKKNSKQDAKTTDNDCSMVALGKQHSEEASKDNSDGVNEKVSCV
Chain of Beta-1 adrenergic receptor (P08588 whole entry): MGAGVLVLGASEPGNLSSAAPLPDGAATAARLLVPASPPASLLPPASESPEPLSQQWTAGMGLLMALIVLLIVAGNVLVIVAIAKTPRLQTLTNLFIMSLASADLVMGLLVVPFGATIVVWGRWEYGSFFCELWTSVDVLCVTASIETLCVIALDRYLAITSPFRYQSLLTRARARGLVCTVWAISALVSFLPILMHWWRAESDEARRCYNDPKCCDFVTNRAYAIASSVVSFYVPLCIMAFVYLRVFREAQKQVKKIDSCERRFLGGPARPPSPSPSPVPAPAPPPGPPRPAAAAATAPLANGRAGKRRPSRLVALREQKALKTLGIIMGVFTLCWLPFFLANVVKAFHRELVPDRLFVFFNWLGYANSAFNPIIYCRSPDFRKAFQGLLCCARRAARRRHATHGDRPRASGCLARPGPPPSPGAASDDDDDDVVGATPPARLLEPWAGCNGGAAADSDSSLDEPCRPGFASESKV
Chain of 5-hydroxytryptamine receptor 2B (P41595 whole entry): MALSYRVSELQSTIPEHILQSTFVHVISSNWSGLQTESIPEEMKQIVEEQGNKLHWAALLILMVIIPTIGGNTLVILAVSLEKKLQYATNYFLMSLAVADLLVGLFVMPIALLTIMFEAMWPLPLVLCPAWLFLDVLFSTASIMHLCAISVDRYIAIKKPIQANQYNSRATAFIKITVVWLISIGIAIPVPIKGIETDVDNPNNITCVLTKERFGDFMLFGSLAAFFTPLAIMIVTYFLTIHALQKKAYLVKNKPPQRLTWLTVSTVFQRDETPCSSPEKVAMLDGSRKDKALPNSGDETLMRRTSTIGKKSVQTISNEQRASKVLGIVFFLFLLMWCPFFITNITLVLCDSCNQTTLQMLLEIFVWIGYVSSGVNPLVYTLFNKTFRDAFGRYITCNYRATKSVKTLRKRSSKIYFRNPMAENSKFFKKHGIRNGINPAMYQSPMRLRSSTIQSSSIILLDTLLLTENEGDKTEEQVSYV
T2 sequence (O88410 whole entry): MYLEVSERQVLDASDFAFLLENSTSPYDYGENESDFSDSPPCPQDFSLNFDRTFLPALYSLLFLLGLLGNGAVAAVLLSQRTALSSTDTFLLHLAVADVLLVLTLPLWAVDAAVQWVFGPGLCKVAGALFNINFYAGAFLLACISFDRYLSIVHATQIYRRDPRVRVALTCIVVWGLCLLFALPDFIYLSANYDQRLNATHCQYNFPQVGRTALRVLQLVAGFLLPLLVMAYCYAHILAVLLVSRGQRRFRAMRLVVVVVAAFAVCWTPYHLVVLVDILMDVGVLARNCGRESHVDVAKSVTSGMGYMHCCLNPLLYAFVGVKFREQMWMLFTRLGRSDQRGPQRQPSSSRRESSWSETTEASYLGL
Chain of Alpha-2C adrenergic receptor (P18825 whole entry): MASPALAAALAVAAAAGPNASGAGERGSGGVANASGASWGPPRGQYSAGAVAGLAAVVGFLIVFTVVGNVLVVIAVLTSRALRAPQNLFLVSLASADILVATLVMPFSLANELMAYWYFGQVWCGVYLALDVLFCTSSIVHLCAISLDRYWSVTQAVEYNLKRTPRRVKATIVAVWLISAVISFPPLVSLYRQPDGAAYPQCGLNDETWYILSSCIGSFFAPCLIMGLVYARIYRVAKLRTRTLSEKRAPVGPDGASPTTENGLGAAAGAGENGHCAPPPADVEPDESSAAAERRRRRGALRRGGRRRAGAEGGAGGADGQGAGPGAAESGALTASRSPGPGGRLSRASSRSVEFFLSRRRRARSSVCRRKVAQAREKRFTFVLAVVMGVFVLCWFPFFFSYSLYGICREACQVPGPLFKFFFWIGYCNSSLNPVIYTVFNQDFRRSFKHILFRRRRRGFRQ
Chain of 5-hydroxytryptamine receptor 6 (P50406 whole entry): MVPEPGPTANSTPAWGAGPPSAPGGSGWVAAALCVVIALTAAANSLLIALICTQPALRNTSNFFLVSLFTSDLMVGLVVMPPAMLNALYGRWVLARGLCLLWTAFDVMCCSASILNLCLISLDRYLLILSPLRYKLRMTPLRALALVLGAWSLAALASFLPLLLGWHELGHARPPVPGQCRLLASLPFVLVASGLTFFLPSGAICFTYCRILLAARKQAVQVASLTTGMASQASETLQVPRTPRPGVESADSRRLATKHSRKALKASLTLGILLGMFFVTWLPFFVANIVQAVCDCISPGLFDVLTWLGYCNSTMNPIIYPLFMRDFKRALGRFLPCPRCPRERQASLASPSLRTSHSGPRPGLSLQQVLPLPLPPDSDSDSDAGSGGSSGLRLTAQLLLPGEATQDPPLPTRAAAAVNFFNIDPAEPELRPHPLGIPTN

Molecule `CCN(CC)C(=O)[C@H]1C=C2c3cccc4[nH]cc(c34)C[C@H]2N(C(=O)Nc2ccccc2)C1` has an IC50 [1] greater than 10000 nM.
Molecule `CCN(CC)C(=O)[C@@H]1C=C2c3cccc4[nH]cc(c34)C[C@H]2N(C(=O)Nc2cc(OC)c(OC)c(OC)c2)C1` has an IC50 [2] of 564 nM and an IC50 [1] of 3050 nM.
Work on `CCN(CC)C(=O)[C@@H]1C=C2c3cccc4c3c(cn4Cc3ccccc3)C[C@H]2N(C(=O)Nc2ccccc2)C1` yielded an IC50 [2] of 510 nM and an IC50 [1] of 590 nM.
Work on `CCN(CC)C(=O)[C@@H]1C=C2c3cccc4[nH]cc(c34)C[C@H]2N(C(=O)Oc2ccccc2)C1` yielded an IC50 [2] of 809 nM and an IC50 [1] of 803 nM.
`CCN(CC)C(=O)[C@@H]1C=C2c3cccc4[nH]cc(c34)C[C@H]2N(C(=O)Nc2cccc(C)c2)C1` showed an IC50 [2] of 45 nM and an IC50 [1] of 231 nM.
`CCN(CC)C(=O)[C@@H]1C=C2c3cccc4[nH]cc(c34)C[C@H]2N(C(=O)Nc2ccc(C)cc2)C1` gave an IC50 [2] of 100 nM and an IC50 [1] of 313 nM.
With `CCN(CC)C[C@@H]1C=C2c3cccc4[nH]cc(c34)C[C@H]2N(C(=O)Nc2ccccc2)C1` the IC50 [2] was greater than 10000 nM and the IC50 [1] was greater than 10000 nM.
`CCN(CC)C(=O)[C@@H]1C=C2c3cccc4[nH]cc(c34)C[C@H]2N(C(=O)Nc2ccncc2)C1` gave an IC50 [2] of 6800 nM and an IC50 [1] of 2000 nM.
In the case of `CCN(CC)C(=O)[C@@H]1C=C2c3cccc4c3c(cn4C)C[C@H]2N(C(=O)Nc2ccccc2)C1`, the IC50 [2] is reported as 60 nM and the IC50 [1] is reported as 220 nM.
`CCN(CC)C(=O)[C@@H]1C=C2c3cccc4[nH]cc(c34)C[C@H]2N(C(=O)Nc2ccccc2)C1` gave a solubility [3] of 5 µg/mL (≈ 11.7 µM), an IC50 [4] of 9.58 µM and a fraction unbound [5] of 0.01. The IC50 [2] was 18 nM, the IC50 [6] was 3.6 µM and the logP [7] was 4.2. The IC50 [8] was greater than 30 µM, the IC50 [9] was 215 nM and the IC50 [10] was greater than 10 µM. For the same molecule, the IC50 [11] was 1930 nM, the IC50 [12] was greater than 10000 nM and the IC50 [13] was 660 nM. The IC50 [1] was 54 nM, the IC50 [14] was greater than 10 µM and the IC50 [15] was 200 nM. For the same molecule, the IC50 [16] was greater than 10 µM, the IC50 [17] was 5.76 µM and the IC50 [18] was greater than 10000 nM. For the same molecule, the IC50 [19] was 4.03 µM, the fraction unbound [20] was 0.02 and the IC50 [21] was greater than 10 µM. It also gave a solubility [22] of 5 µg/mL (≈ 11.7 µM), an IC50 [23] of 2650 nM and an IC50 [24] of 2470 nM. It also gave an IC50 [25] of 4.9 µM, an IC50 [26] of 750 nM and an IC50 [27] greater than 10 µM. For the same molecule, the IC50 [28] was 30 nM and the IC50 [29] was 1590 nM.
For `CCN(CC)C(=O)[C@@H]1C=C2c3cccc4[nH]cc(c34)C[C@H]2N(C(=O)NC2CCCCC2)C1`, the IC50 [2] was 78 nM and the IC50 [1] was 179 nM.
`CCN(CC)C(=O)[C@@H]1C=C2c3cccc4[nH]cc(c34)C[C@H]2N(C(=O)N(C)c2ccccc2)C1` showed an IC50 [2] greater than 10000 nM and an IC50 [1] greater than 10000 nM.
In the case of `CCN(CC)C(=O)[C@@H]1C=C2c3cccc4[nH]cc(c34)C[C@H]2N(C(=O)Nc2ccccc2C)C1`, the IC50 [2] is reported as 28 nM and the IC50 [1] is reported as 146 nM.
With `CCN(CC)C(=O)[C@@H]1C=C2c3cccc4[nH]cc(c34)C[C@H]2N(C(=O)Nc2ccccn2)C1` the IC50 [2] was 62 nM and the IC50 [1] was 428 nM.
`CCN(CC)C(=O)[C@@H]1C=C2c3cccc4[nH]cc(c34)C[C@H]2N(C(=O)Nc2cccnc2)C1` gave an IC50 [2] of 67 nM and an IC50 [1] of 285 nM.
For `CCN(CC)C(=O)[C@@H]1C=C2c3cccc4[nH]cc(c34)C[C@H]2NC1`, the IC50 [4] was 0.016 µM, the IC50 [9] was greater than 10000 nM and the IC50 [11] was greater than 10000 nM. It also gave an IC50 [12] of 1290 nM, an IC50 [13] greater than 10000 nM and an IC50 [1] greater than 10000 nM. It also gave an IC50 [17] greater than 10 µM, an IC50 [18] of 143 nM and an IC50 [19] greater than 10 µM. For the same molecule, the IC50 [23] was greater than 10000 nM, the IC50 [24] was 54 nM and the IC50 [25] was greater than 10 µM. The IC50 [26] was 6 nM and the IC50 [29] was greater than 10000 nM.
`CCN(CC)C(=O)[C@@H]1CC2c3cccc4[nH]cc(c34)C[C@H]2N(C(=O)Nc2ccccc2)C1` (some centres not stated) showed an IC50 [2] of 1930 nM and an IC50 [1] of 5300 nM.
